Hits are enriched below; roughly 1.7% of the tested compounds scored in any of these assays.
TbMetRS inhib – Trypanosoma brucei MetRS inhibition; purified T. brucei MetRS, ATP depletion, Kinase-Glo luminescence; inhibition, % at 11.9 µM; actives 0.4% (n = 360,000);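 active means inhibition above a per-plate cutoff of the control wells' mean inhibition plus 3 SD, cut at about 5.5% in these data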;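 further: 0% = DMSO wells median and 100% = median of wells with control inhibitor compound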
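Dosing: 11.9 µM single point; system: parasite MetRS enzyme; technique: luminescence of leftover ATP; times: 15 min enzyme-compound preincubation, 2 h reaction, 10 min detection, 25 °C; replicates: each compound tested once; read-out basis: percent inhibition relative to median high and low control wells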
CSN inh – blocks human CSN-mediated cullin deneddylation. AID 651999. inhibition, % at 12.5 µM. actives 0.38% (n = 360,000). Purified CSN, SCF-Nedd8-OG deneddylation, fluorescence polarization;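 active means pattern-corrected inhibition above about 35%, with an unprinted fluorescence ratio check between 0.5 and 1.5, limit read from the data, passing the limit was not always enough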;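 further: 0% = enzyme with substrate and 100% = substrate without enzyme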
Target sequence (Q92905 whole entry, looked up, one chain of several): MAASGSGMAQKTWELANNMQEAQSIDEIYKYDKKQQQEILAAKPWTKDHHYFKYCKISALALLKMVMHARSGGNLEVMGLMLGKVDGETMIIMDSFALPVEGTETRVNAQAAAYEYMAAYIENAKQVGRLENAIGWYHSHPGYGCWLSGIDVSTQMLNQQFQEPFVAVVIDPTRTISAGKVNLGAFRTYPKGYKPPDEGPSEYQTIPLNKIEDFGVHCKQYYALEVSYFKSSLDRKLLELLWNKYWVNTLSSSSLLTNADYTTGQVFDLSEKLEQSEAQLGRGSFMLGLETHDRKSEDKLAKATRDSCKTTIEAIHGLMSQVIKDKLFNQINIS
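assay system = purified human Csn5 enzyme expressed in HEK293T cells | amount = 0.24 nM enzyme | buffer or medium = Tris/NaCl/DTT buffer, pH 7.5 | reagent = 10 nM SCFSkp2-Nedd8OG | compound = one concentration, 12.5 µM, 0.25% DMSO | times = 90 min reaction at room temperature | signal = FP | read-out basis = % inhibition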
IDE inh – inhibitors of human insulin-degrading enzyme in cells. P14735. HEK cells, FAbetaB cleavage, fluorescence polarization. inhibition, % at 5.59 µM. actives 0.41% (n = 320,000). AID 434962;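 active means percent inhibition above the average of all tested compounds plus 3 SD, set per screening campaign, cut at about 16% in these data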;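 further: IDE supplied by intact live HEK cells; FP after avidin binding of uncleaved biotin substrate so inhibition keeps polarization high; 0% = DMSO wells and 100% = 60 µM reference IDE inhibitor Ii1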
IDE cell activ – IDE (human) activation, cell-based; P14735; HEK cells, FAbeta-B cleavage, fluorescence polarization; 0% vehicle, 100% cell-free pure enzyme wells; activation, % at 5.96 µM; actives 0.073% (n = 340,000); AID 493087;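 active means activation above the mean of all tested compounds plus 3 SD, set per screening campaign, cut at about 17% in these data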
TPT1 inhibitor – C. albicans TPT1 enzyme inhibition; actives 0.81% (n = 300,000); inhibition, % at 5 µM; recombinant caTPT1, FP RNA substrate dephosphorylation; AID 1962;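 active means inhibition above the mean of all tested compounds plus 3 SD, set per screening campaign, cut at about 24% in these data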;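 further: plate controls were DMSO alone for no effect and ferristatin control at 100 nM for full effect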
HNF4A DNA FP – change in binding of human HNF4 alpha to DNA; HNF4a-FITC DNA binding, fluorescence polarization, 1 h; activity change, % at 10 µM; actives 0.3% (n = 360,000); AID 1224865; in the data active means activity change above about 30%, passing the limit was not always enough
TbMetRS confirm – Trypanosoma brucei MetRS inhibition confirmed | inhibition, % at 11.9 µM | T. brucei MetRS enzyme, luminescence (ATP depletion) | shares compounds with TbMetRS inhib | actives 93% (n = 1,400) | AID 624412; in the data active means inhibition above about 7%
Jurkat cytotox – kills Jurkat cells in T. brucei MetRS counterscreen. shares compounds with TbMetRS inhib. Jurkat cells viability, ATP luminescence. inhibition, % at 8.3 µM. actives 12% (n = 1,400). AID 624413; in the data active means inhibition above about 15%;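 further: 0% = vehicle and 100% = reference inhibitor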
TbMetRS FP orth – orthogonal test for Trypanosoma brucei MetRS inhibitors | shares compounds with TbMetRS inhib | purified T. brucei MetRS, fluorescence polarization | inhibition, % at 11.9 µM | actives 44% (n = 1,400) | AID 651607; in the data active means inhibition above about 17%;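 further: 0% = vehicle wells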
Numbers without * were called inactive; x = no result given; ! = not active in a repeat.

SMILES	TbMetRS inhib	CSN inh	IDE inh	IDE cell activ	TPT1 inhibitor	HNF4A DNA FP	TbMetRS confirm	Jurkat cytotox	TbMetRS FP orth
O=C(N/N=C/c1cccc(Br)c1)C1CC(=O)N(c2ccccc2)C1 (stereo not given)	-0.3	5.9	-0.7	1.8	-1.2	2.9	x	x	x
CSC[C@H]1CN(Cc2cccnc2)C(=O)[C@@H]1CC(=O)Nc1ccc(Br)cc1	68.8*	6.5	x	x	x	-2.7	82.0*	-7.4	51.3*
CCOC(=O)/C(C#N)=C/c1ccc(OC(=O)c2ccccn2)cc1	-0.5	9.7	2.5	0.2	10.7	15.6	x	x	x
Cc1cc(=O)n2c(n1)NC(=NCc1ccccc1)NC2c1ccccc1 (stereo not given)	8.5*	1.9	-1.5	x	7.0	-2.3	18.2*	1.2	10.9
COc1ccc(OCC(O)Cn2cnc(-c3ccc(Br)cc3)c2)cc1 (stereo not given)	13.8*	-2.2	0.8	-6.0	0.6	-1.7	22.4*	0.5	7.9
Cc1[nH]c2ccc(Br)cc2c(=O)c1CN1CCCCCC1	60.2*	11.7	-3.6	1.4	0.3	10.4	82.2*	3.6	51.6*
O=C(c1cc2c(=O)n3ccccc3nc2s1)N1CCc2ccccc2C1	x	x	0.3	x	5.8	x	x	x	x
O=C(Nc1cc(S(=O)(=O)N2CCCC2)ccc1Cl)c1cc(F)c(F)c(F)c1F	-0.2	-0.9	2.7	3.6	x	1.6	x	x	x
CCOC(=O)CCn1nc(-c2ccc(Cl)cc2)cc1N	-0.9	-1.4	-0.8	-5.5	-2.0	-3.5	x	x	x
O=C(CNS(=O)(=O)c1ccc([N+](=O)[O-])cc1)N/N=C/c1ccc(O)cc1O	15.5*	-0.5	-1.1	2.5	-5.8	3.1	36.2*	46.1*	22.0*
Cc1ccccc1OCCCC(=O)Nc1ccc(Br)cc1	6.4*	3.2	-1.2	-6.0	-1.0	-3.6	8.2*	20.0*	9.5
Cc1cc(C)c(NC(=O)CNC(=O)c2ccc(-n3cncn3)c([N+](=O)[O-])c2)c(C)c1	8.0*	-2.3	-3.3	-4.0	-1.4	4.5	35.0*	-1.5	14.8
O=C(CC1SC(=Nc2ccccc2)N(CCO)C1=O)Nc1ccccc1 (stereo not given)	-1.0	-4.3	2.8	4.2	1.2	0.2	x	x	x
O=C(CCCSc1nc2ccccc2[nH]1)N1CCN(c2ccc([N+](=O)[O-])cc2)CC1	9.2*	1.7	5.7	-4.0	-2.6	1.4	55.0*	0.8	14.1
C#CCOCCOCCOCCNc1nc(N2CCN(C(=O)[C@H](CCCCN)n3cc([C@@H](N)[C@H](C)CC)nn3)CC2)nc(N2CCN(C(=O)[C@H](CCC(=O)O)n3cc([C@@H](N)CCSC)nn3)CC2)n1	0.7	-5.1	-0.8	4.0	x	-1.2	x	x	x
CCC(CC)C(C(=O)NCc1ccccc1)N1CCN(CCN2CCOCC2)CC1 (stereo not given)	-0.8	-3.8	x	x	x	-0.4	x	x	x
CSc1ccc(CN2CCC(C(=O)NCc3ccc(C)cc3)CC2)cc1	0.2	-6.7	4.0	3.1	-1.2	7.4	x	x	x
CC(Oc1ccccc1Cl)C(=O)Nc1ccc(S(=O)(=O)N2CCN(C)CC2)cc1 (stereo not given)	-0.2	-1.5	x	2.9	x	1.5	x	x	x
Clc1ccc2nc(C3CCN(Cc4nnnn4C4CCCCC4)CC3)[nH]c2c1	69.3*	1.7	-3.0	3.7	-3.2	5.0	81.0*	2.9	55.6*
COc1ccc(S(=O)(=O)Nc2c(C)cccc2C)cc1-n1cnnn1	5.9*	-4.4	0.7	0.3	-1.3	0.4	2.6	-6.0	0.9
Clc1ccc(CN=C2Nc3ccccc3CS2)cc1	12.2*	-1.6	2.4	2.1	4.3	-2.4	25.4*	1.5	14.4
Brc1ccc2[nH]c3nc(SCCN4CCOCC4)nnc3c2c1	16.3*	8.9	0.4	8.1	0.0	0.2	33.4*	15.2*!	23.3*!
Cc1ccc2nc(/C(C#N)=C/c3cn[nH]c3-c3ccc(F)cc3)[nH]c2c1	24.3*	6.6	2.0	5.1	1.8	3.6	50.9*	56.9*	46.9*
O=C(NNC(=S)Nc1ccc(F)cc1)C1CC1c1ccc(Cl)cc1 (stereo not given)	48.0*	-6.7	-0.9	-4.1	-1.7	0.4	66.3*	5.8	41.2*
CC(C)(C)OC(=O)N1CCC[C@H]1C(=O)NCc1ccc(Cl)cc1Cl	5.7*	3.6	8.1	-3.6	-3.0	4.6	14.5*	0.5	1.6
SMILES	TbMetRS inhib	CSN inh	IDE inh	IDE cell activ	TPT1 inhibitor	HNF4A DNA FP	TbMetRS confirm	Jurkat cytotox	TbMetRS FP orth
O=C(Nc1ccc2nc(-c3cccnc3)[nH]c2c1)c1ccco1	0.0	-3.2	-0.7	-4.8	2.1	6.2	x	x	x
O=C(O)CCCCCn1c(O)c(C=C2N=c3ccccc3=N2)sc1=S	8.8*	-4.4	0.1	-0.7	18.7	5.2	24.9*	-3.6	12.0
CCCCC(CC)Cn1c(O)c(/C=C2\C=NN=C2c2ccccc2)sc1=S (stereo not given)	0.3	2.2	0.5	3.5	-1.3	-3.4	x	x	x
COC(=O)c1ccnc(SCC(=O)c2ccccc2)c1	0.0	0.7	-2.4	-0.9	0.7	-1.1	x	x	x
COC(=O)c1ccccc1NC(=O)CSc1nc2ccsc2c(=O)n1CCCCC(=O)O	-0.3	2.7	x	x	x	4.7	x	x	x
O=C(Nc1ccc(F)cc1)C1CC(=O)n2c(nc3ccccc32)N1 (stereo not given)	17.7*	-1.5	0.5	3.5	2.4	0.0	34.1*	0.8	11.7
O=C(O)CCCn1c(O)c(C=C2N=c3ccccc3=N2)sc1=S	29.0*	-0.5	-5.2	6.2	3.8	0.5	43.8*	9.1	19.5*
Nc1c(-c2ccccc2)nc(Cl)nc1-c1ccccc1	-1.4	3.2	6.5	3.5	0.1	1.2	x	x	x
O=C(CN1C(=O)C2CC=CCC2C1=O)Nc1ccc(F)cc1F (stereo not given)	-0.3	-0.2	-3.2	4.1	x	-4.2	x	x	x
CC(=O)c1cccc(NC(=O)CSc2nnc(C(C)N(C)C)n2Cc2ccccc2)c1 (stereo not given)	5.6*	-3.6	-0.6	-1.9	-0.2	1.4	2.0	3.4	-3.3
O=C(O)c1ccc(C=C(c2nc3ccccc3s2)c2nc3ccccc3s2)cc1	-0.3	27.5	-7.0	2.6	4.9	3.1	x	x	x
c1ccc(Oc2cc(-c3ccccc3)ncn2)cc1	-0.8	1.9	-1.0	-3.7	1.3	2.7	x	x	x
O=c1c2sccc2n(Cc2cccc(F)c2)c(=O)n1-c1ccc(F)cc1	-0.4	-0.3	-5.5	2.8	0.7	2.9	x	x	x

Bioassay records deposited in PubChem by several laboratories.
